Measurements reported in ChEMBL document CHEMBL3616459, “Antimicrobial peptides with potential for biofilm eradication: synthesis and structure activity relationship studies of battacin peptides” (J Med Chem, 2015).
Activity calls are given as the source filed them. No cut-off for these calls is given here. Non-standard residues stand in square brackets, D forms with d. Residues, ends and D or L forms follow the SMILES beside them. ξ: configuration not given here. *: point of attachment. Hexanoyl(4ξ-Me) = CCC(C)CCC(=O)*; dDab = NCC[C@@H](N)C(=O)O; Dab = NCC[C@H](N)C(=O)O

Legend:
Escherichia coli [1] = assay: Bactericidal activity against Escherichia coli assessed as reduction in bacterial count at 2 to 4 times MIC after 24 hrs by time-kill assay relative to control; assay type: functional, organism-based
How it was run: (§1)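 Time-kill assay. Overnight culture diluted in LB to mid-log phase, 10^5–10^8 CFU/mL; 100 μL added to 10 mL peptide in LB at 1×, 2×, 4× and 20× MIC. Incubated with shaking at 100 rpm, at 28 °C (Ea1501, Psa) or 37 °C (E. coli, P. aeruginosa, S. aureus). Samples at 0, 0.5, 1, 3, 6, 9 and 24 h serially diluted in 0.9% saline and plated; colonies counted after 24 h. Run in duplicate. Bactericidal means ≥2-log10 CFU/mL drop versus the no-antibiotic control.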

Erwinia amylovora [2] = assay: Bactericidal activity against Erwinia amylovora 1501 at MIC […] by time-kill assay; assay type: functional, organism-based
[3] = Hemolytic activity in mouse erythrocytes at 100 uM to 1 mM after 1 hr by spectrophotometry; assay type: ADME, cell-based, Erythrocyte; conditions: read-out: Activity
How it was run: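 100 μL peptide (1 μM–1 mM in Tris buffer) plus 100 μL cells, incubated 1 h at 37 °C, triplicates. After centrifugation, supernatant A540 read. Percent hemolysis calculated relative to buffer (0%) and 0.1% Triton X-100 (100%) controls.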

Pseudomonas aeruginosa [4] = assay: Antimicrobial activity against Pseudomonas aeruginosa assessed as inner membrane permeability at 0.5 to 100 uM measured after 60 min by propidium iodide uptake assay
Escherichia coli [5] = assay: Bactericidal activity against Escherichia coli assessed as reduction in bacterial count at 2 to 4 times MIC up to 9 hrs by time-kill assay relative to control; assay type: functional; how it was run: as §1
Pseudomonas aeruginosa [6] = assay: Antimicrobial activity against Pseudomonas aeruginosa preformed biofilms at 10 to 50 uM after 48 hrs; assay type: functional, organism-based
How it was run: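 Biofilms preformed 48 h without peptide, then washed. Peptide at 10, 50 or 100 μM in LB added and incubated a further 24 h at 37 °C. Live/dead BacLight staining on coverslips, then fluorescence microscopy at 1000×.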

Erwinia amylovora [7] = assay: Bactericidal activity against Erwinia amylovora 1501 at 2 to 20 times MIC up to 6 hrs by time-kill assay; assay type: functional, organism-based; how it was run: as §1
Staphylococcus aureus [8] = assay: Bactericidal activity against Staphylococcus aureus at 1 to 2 times MIC after 6 hrs by time-kill assay; assay type: functional, organism-based; how it was run: as §1
Escherichia coli [9] = assay: Bactericidal activity against Escherichia coli assessed as reduction in bacterial count at 20 times MIC up to 3 hrs by time-kill assay relative to control; assay type: functional; how it was run: as §1
Pseudomonas aeruginosa [10] = assay: Bactericidal activity against Pseudomonas aeruginosa assessed as reduction in bacterial count at 2 to 4 times MIC after 24 hrs by time-kill assay relative to control; assay type: functional; how it was run: as §1
Staphylococcus aureus [11] = assay: Antimicrobial activity against Staphylococcus aureus assessed as complete cell lysis at 2 times MIC […]; assay type: functional, organism-based
Staphylococcus aureus [12] = assay: Bactericidal activity against Staphylococcus aureus at 1 to 2 times MIC after 24 hrs by time-kill assay; assay type: functional, organism-based; how it was run: as §1
Escherichia coli [13] = assay: Bactericidal activity against Escherichia coli by time-kill assay; assay type: functional, organism-based; how it was run: as §1

Compound: CCC(C)CCC(=O)N[C@H](CCN)C(=O)N[C@@H](CCN)C(=O)N[C@@H](CCN)C(=O)N[C@@H](CC(C)C)C(=O)N[C@H](Cc1ccccc1)C(=O)N[C@@H](CCN)C(=O)N[C@@H](CCN)C(=O)N[C@@H](CC(C)C)C(N)=O (stereo partly drawn) ({Hexanoyl(4ξ-Me)}-[dDab][Dab][Dab]L[dF][Dab][Dab]L-NH2)
- Activity (Escherichia coli [1]): inactive
- Activity (Erwinia amylovora [2]): inactive
- hemolysis at 1 h, 100 µM [3]: 1.79%
- Activity (Pseudomonas aeruginosa [4]): Active
- Activity (Escherichia coli [5]): >3 deltalog10CFU/ml
- Activity (Pseudomonas aeruginosa [6]): Active
- Activity (Erwinia amylovora [7]): Active
- Activity (Staphylococcus aureus [8]): Active
- Activity (Escherichia coli [9]): >3 deltalog10CFU/ml
- Activity (Pseudomonas aeruginosa [10]): >2 deltalog10CFU/ml
- Activity (Staphylococcus aureus [11]): Active
- Activity (Staphylococcus aureus [12]): Active
- Activity (Escherichia coli [13]): Dose-dependent effect
